Assay [1] deals with MKN-45. Kind of assay: Induction of apoptosis in human MKN45 assessed as accumulation at subG1 phase at 1 uM incubated for 7 days by flow cytometry (reference value: 10.9 +/- 3.2%). Format: functional. (Flow cytometry measures light scatter and fluorescence of single cells or particles in a stream.)
The target of assay [2] is Glycogen synthase kinase-3 beta (Homo sapiens, UniProt P49841). The assay is described as follows: Inhibition of GSK3beta assessed as enzyme residual activity at 10 uM relative to untreated control. Summed up: (§1)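 Residual kinase activity at 10 μM compound, determined by a commercial kinase profiling service (Millipore) across 15 kinases of different classes. Each compound tested in duplicate.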
Glycogen synthase kinase-3 beta, sequence (P49841 whole entry, looked up): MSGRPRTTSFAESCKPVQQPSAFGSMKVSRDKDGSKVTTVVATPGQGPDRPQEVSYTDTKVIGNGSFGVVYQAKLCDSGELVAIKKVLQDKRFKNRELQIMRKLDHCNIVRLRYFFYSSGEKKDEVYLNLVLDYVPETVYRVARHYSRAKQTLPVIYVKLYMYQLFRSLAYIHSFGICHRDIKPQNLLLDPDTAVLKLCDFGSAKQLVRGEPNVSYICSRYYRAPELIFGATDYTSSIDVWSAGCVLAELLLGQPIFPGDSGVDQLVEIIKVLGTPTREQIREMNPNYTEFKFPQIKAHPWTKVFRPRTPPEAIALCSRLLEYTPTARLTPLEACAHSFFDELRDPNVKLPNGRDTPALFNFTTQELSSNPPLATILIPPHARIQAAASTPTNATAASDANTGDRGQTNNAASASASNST

In assay [3] the test system is MOLM-14. Kind of assay: Cytotoxic activity against human MOLM14 cells assessed as cell viability at 50 uM incubated for 3 days by MTT assay. Format: functional. The conditions noted are these: MOLM-14, 72 h, read-out: Activity. An outline of the steps:
(§2)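 MTT viability: exponentially growing cells, 10 000 viable cells/well in RPMI plated overnight, then exposed to test compounds for 3 days (HT-29, Molm-14) or 5 days (Mkn-45) at 37 °C, 5% CO2. MTT added for 4 h, then SDS/HCl solubilization overnight and absorbance read at 562 nm. Viability is expressed relative to untreated cells (100%). Triplicate.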
Background: Tetrazolium assays rely on reduction of a dye to a coloured formazan, in cell work by metabolically active cells.

Assay [4] deals with CDK6/cyclin D3 (Homo sapiens) (UniProt P30281+Q00534). The assay is described as follows: Inhibition of CDK6/cyclinD3 assessed as enzyme residual activity at 10 uM relative to untreated control. Format: protein-complex assay. Summed up:
as §1

In assay [5] the test system is MKN-45. Kind of assay: Cytotoxic activity against human MKN45 cells assessed as cell viability at 0.5 uM incubated for 5 days by MTT assay. Format: functional. The note with it: MKN-45, 120 h, read-out: Activity. An outline of the steps:
as §2

Assay [6] deals with Cyclin-dependent kinase 1/cyclin B1 (Homo sapiens) (UniProt P06493+P14635). Kind of assay: Inhibition of CDK1/cyclinB assessed as enzyme residual activity at 10 uM relative to untreated control. Format: protein-complex assay. An outline of the steps: as §1
Cyclin-dependent kinase 1/cyclin B1 (Homo sapiens), sequence (P06493 whole entry, looked up): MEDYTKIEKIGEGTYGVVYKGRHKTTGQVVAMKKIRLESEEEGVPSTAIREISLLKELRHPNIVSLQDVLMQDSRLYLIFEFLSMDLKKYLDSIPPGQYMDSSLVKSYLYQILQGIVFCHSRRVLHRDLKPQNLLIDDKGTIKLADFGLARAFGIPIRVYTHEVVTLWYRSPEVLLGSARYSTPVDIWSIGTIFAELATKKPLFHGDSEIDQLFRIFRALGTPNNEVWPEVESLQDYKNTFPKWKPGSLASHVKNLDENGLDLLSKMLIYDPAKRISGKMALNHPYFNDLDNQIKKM
Cyclin-dependent kinase 1/cyclin B1 (Homo sapiens), sequence (P14635 whole entry, looked up): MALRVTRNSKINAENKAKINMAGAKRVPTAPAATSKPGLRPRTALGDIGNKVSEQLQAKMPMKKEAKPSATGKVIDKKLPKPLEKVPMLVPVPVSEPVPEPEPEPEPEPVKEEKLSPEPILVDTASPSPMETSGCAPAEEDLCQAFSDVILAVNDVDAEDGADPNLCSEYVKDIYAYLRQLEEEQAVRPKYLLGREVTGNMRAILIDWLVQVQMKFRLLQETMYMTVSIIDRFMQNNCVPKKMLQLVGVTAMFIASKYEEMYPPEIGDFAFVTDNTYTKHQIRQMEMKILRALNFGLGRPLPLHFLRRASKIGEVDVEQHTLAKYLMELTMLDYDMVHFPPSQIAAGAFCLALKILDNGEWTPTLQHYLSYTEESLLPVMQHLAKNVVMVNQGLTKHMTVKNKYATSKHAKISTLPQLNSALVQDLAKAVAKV
Another assay concerns HUVEC. Kind of assay: Induction of apoptosis in human HUVEC assessed as accumulation at subG1 phase at 2.6 uM incubated for 4 days by flow cytometry (reference value: 15.4 +/- 1.5%). It counts as functional.
Assay [7] has as its system MOLM-14. The assay is described as follows: Cytotoxic activity against human MOLM14 cells assessed as cell viability at 10 uM incubated for 3 days by MTT assay. Format: functional. The conditions noted are these: MOLM-14, 72 h, read-out: Activity. Summed up: as §2
For assay [8], the target named is Protein kinase C iota type (Homo sapiens) (UniProt P41743). Kind of assay: Inhibition of PKCiota assessed as enzyme residual activity at 10 uM relative to untreated control. An outline of the steps: as §1
Protein kinase C iota type (Homo sapiens), sequence (P41743 whole entry): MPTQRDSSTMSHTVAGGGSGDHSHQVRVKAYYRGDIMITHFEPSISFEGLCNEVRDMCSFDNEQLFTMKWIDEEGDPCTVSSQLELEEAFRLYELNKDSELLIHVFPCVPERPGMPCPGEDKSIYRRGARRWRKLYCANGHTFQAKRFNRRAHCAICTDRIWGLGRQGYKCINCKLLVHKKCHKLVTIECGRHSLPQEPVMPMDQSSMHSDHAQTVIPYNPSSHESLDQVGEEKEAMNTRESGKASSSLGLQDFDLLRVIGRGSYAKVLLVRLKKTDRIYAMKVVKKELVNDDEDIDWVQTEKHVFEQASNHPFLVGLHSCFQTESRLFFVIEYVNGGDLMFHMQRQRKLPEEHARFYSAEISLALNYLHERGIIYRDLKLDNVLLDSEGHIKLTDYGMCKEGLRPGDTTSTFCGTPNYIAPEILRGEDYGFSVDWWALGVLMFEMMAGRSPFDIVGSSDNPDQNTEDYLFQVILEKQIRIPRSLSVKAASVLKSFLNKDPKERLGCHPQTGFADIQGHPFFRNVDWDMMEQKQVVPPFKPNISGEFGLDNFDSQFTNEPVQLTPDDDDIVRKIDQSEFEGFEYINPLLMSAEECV
The target of assay [9] is T1, Receptor-type tyrosine-protein kinase FLT3 (Homo sapiens, UniProt P36888).
T1 sequence (P36888 whole entry): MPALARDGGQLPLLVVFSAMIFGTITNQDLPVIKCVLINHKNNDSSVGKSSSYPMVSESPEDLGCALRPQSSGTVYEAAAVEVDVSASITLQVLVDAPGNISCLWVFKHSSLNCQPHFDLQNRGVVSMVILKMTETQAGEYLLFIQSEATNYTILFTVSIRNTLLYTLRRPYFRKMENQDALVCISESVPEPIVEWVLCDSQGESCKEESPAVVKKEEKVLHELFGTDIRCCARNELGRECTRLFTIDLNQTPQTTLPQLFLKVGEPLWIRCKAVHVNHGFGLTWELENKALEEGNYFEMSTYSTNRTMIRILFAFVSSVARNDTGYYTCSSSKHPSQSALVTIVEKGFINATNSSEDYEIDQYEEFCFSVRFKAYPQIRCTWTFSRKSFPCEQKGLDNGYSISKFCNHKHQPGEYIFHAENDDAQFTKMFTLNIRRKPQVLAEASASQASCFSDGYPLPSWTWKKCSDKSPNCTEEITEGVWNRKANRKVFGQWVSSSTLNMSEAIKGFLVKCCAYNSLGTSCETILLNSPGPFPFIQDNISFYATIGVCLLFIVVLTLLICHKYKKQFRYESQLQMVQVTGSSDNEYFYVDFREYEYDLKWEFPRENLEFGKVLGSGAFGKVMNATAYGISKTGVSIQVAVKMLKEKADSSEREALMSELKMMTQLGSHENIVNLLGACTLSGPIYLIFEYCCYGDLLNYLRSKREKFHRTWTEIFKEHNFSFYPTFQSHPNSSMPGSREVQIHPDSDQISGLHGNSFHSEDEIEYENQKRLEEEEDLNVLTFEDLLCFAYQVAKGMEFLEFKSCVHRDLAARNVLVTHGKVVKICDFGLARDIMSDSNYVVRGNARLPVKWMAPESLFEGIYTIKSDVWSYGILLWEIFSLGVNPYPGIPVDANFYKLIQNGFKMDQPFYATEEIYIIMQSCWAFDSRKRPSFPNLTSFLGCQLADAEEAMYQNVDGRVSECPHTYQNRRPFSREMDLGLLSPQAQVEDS
Kind of assay: Inhibition of FLT3. Summed up:
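Run as an outsourced kinase profiling service (Millipore IC50 Profiler), with the protocol referred to the provider. Gives IC50 values and residual activity at 10 μM test compound. Compounds tested in duplicate.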

For assay [10], the target named is Hepatocyte growth factor receptor (Homo sapiens) (UniProt P08581). Kind of assay: Inhibition of MET assessed as enzyme residual activity at 10 uM relative to untreated control. An outline of the steps:
as §1

Assay [11] has as its system MOLM-14. The assay is described as follows: Cytotoxic activity against human MOLM14 cells assessed as cell viability at 1 uM incubated for 3 days by MTT assay. Format: functional. The note with it: MOLM-14, 72 h, read-out: Activity. An outline of the steps: as §2

Structures are written as SMILES.

Hepatocyte growth factor receptor (Homo sapiens), sequence (P08581 whole entry): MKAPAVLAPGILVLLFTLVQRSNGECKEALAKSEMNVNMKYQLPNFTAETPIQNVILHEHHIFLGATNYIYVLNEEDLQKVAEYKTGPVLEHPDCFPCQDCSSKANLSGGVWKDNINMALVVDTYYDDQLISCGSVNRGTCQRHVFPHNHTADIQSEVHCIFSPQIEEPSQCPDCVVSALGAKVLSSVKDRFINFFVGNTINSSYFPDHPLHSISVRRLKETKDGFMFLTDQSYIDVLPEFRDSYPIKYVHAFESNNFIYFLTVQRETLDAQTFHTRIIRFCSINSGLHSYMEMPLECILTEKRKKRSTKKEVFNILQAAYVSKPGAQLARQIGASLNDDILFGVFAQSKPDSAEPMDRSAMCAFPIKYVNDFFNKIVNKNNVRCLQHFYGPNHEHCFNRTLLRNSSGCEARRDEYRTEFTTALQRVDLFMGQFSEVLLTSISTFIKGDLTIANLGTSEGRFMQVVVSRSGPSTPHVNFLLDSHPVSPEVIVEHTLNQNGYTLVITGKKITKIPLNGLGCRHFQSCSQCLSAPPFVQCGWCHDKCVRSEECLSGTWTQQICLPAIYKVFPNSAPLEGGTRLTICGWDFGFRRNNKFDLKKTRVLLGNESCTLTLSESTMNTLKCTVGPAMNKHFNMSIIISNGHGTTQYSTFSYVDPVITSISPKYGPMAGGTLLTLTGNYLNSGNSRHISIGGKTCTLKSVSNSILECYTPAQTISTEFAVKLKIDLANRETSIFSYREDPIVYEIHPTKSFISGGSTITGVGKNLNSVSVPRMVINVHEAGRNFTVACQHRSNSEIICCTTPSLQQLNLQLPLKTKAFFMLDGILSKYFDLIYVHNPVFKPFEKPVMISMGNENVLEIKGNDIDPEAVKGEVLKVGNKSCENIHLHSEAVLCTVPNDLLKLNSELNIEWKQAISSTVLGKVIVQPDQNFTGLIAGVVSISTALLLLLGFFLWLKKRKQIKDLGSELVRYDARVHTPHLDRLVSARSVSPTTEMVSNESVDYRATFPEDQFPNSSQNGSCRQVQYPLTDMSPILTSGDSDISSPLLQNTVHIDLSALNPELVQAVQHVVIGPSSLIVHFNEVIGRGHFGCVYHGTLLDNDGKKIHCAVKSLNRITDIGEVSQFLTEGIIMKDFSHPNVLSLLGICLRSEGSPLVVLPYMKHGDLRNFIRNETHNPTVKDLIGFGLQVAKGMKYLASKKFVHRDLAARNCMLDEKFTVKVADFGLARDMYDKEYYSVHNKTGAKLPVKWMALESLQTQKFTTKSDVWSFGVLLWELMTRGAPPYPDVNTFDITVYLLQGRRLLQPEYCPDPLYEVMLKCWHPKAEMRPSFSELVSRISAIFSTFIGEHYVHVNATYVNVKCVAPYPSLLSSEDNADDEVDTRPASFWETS

Broadly, the IC50 is the midpoint of a concentration-inhibition curve. Read a high IC50 as weaker potency in that assay. As for `COc1cc(C2=C(c3c[nH]c4cnccc34)C(=O)NC2=O)cc(OC)c1OC`, the Activity was 12.8% with MKN-45 [1]; 2% in assay [2]; 103% in assay [4]; 80% in assay [6]; 66.3% in the assay with HUVEC; 99% in [8]. Moreover, the Activity in assay [10] is 83%. In addition, the viability at 50 µM in the assay with MOLM-14 [3] stood at 2.4%. The viability at 0.5 µM in the assay with MKN-45 [5] was 99.2%. In the assay with MOLM-14 [7], the viability at 10 µM was 9.35%. The compound also displayed an IC50 in assay [9] of 18 nM. Also, the viability at 1 µM in the assay with MOLM-14 [11] came out at 54.2%.

These data come from ChEMBL document CHEMBL2177085 (J Med Chem, 2012).
